Measurements: PubChem BioAssay AID624072 (Broad Institute, 2012)
The source made the active and inactive calls.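 How the source made its calls: active means compounds whose fitted curve reaches a 35% growth drop at up to twice the top tested dose; inconclusive means flat curve with a 30 to 70% growth drop, or poor fit; inactive means opposite effect, flat curve, or crossing beyond the limit.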

How the values were obtained:
[1] = tested on: P. aeruginosa PAK mexAB-oprM, EDDHA, OD600 growth, 28 h; experiment: iron-limited growth inhibition, mexAB-oprM mutant – whole organism, PAK mexAB-OprM mutant, OD600, EDDHA, dry powder, set 3, dose response (AID 624072)
Procedure, shortened: (§1)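 material = Pseudomonas aeruginosa PAK efflux pump deletion mutant ΔmexAB-oprM | buffer or medium = iron-limited succinate M9 medium, pH 7.0, with 2 µM EDDHA chelator | schedule = 28 h compound exposure at 30 °C, humidified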

[2] = as above; details: P. aeruginosa PAK mexAB-oprM, EDDHA, OD600 growth, 28 h; at 100 µM (top of the series)
Procedure, shortened: as §1

| Structure (SMILES) | AC35 [1] [µM] | activity change, negative = growth inhibition [2] |
| --- | --- | --- |
| N#CC(c1cccc(Cl)n1)c1ccc(Cl)cc1F (stereo not given) | 6.02 | – |
| COCCC(C#N)c1ccc(F)cc1 (stereo not given) | 98.3 | – |
| N#CC(c1ccc(Cl)cc1)c1ncccc1Cl (stereo not given) | 6.94 | – |
| N#CC(c1ccc(F)cc1)c1cccc(C(F)(F)F)n1 (stereo not given) | 3 | – |
| COCCNC(C#N)c1ccc(Cl)cc1 (stereo not given) | – | -9.68% (inactive) |
| N#CC(c1ccc(Cl)cc1)c1ccc(Cl)cn1 (stereo not given) | 9.77 | – |
| CCCCC(c1ccc(Cl)cc1)c1nn[nH]n1 (stereo not given) | 97.2 | – |
| N#CC(c1ccc(Cl)cc1)c1cccc(Cl)n1 (stereo not given) | 5.35 | – |
| N#CC(c1ccc(Cl)cc1)c1cccc(C(F)(F)F)n1 (stereo not given) | 3.92 | – |
| N#CC(c1cccc(C(F)(F)F)n1)c1ccc(Cl)cc1F (stereo not given) | 4.24 | – |
